≈ marks a conversion by molar mass, not a printed value.
Experiments:
[1] = system: Mycobacterium tuberculosis; assay: Antimycobacterial activity against Mycobacterium tuberculosis H37Rv assessed as growth inhibition […] by Lowenstein-Jensen agar dilution method; format: functional
How it was run: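 Test compounds dissolved in DMSO and added to liquid Lowenstein-Jensen medium at 25, 12.5, 6.25, 3.12 and 1.56 dilutions. Medium sterilised by inspissation, then tubes held 37 °C for 24 h. H37Rv (harvested into 0.85% saline) streaked at 5 × 10⁴ bacilli/tube and incubated at 37 °C. Growth checked at 12, 22 and 28 days against medium-only controls. MIC taken as no colonies or <20 colonies.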

Vero = assay: Cytotoxicity against African green monkey Vero cells assessed as cell viability after 72 hrs by MTT assay; format: cell-based; settings: Chlorocebus sabaeus
[2] = system: Mycobacterium tuberculosis; assay: Antimycobacterial activity against Mycobacterium tuberculosis H37Rv assessed as growth inhibition at 6.25 ug/ml measured within 10 days by BACTEC MGIT method; format: functional; settings: 240 h
How it was run: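 Primary single-concentration screen at 6.25 in MGIT tubes containing modified Middlebrook 7H9 broth. H37Rv inoculum was 10⁴–10⁷ CFU/mL, […]. Incubated at 37 °C in the BACTEC MGIT instrument until positive, read daily from day 2. Fluorescence was judged under UV beside positive control and uninoculated tubes. Result scored as % inhibition.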

Compound: CN1CCN(c2nc(Oc3ccc(C#N)cc3)nc(-c3ccc(N4C(=O)CSC4c4ccccc4)cc3)n2)CC1 (configuration not stated)
- MIC99 [1]: 200 µg/mL (≈ 364 µM)

Compound: CN1CCN(c2nc(Oc3ccc(C#N)cc3)nc(-c3ccc(N4C(=O)CSC4c4ccc(Cl)cc4)cc3)n2)CC1 (configuration not stated)
- MIC99 [1]: 62.5 µg/mL (≈ 107 µM)

Compound: CN1CCN(c2nc(Oc3ccc(C#N)cc3)nc(-c3ccc(N4C(=O)CSC4c4ccc(Br)cc4)cc3)n2)CC1 (configuration not stated)
- IC50 (Vero): > 62.5 µg/mL
- MIC99 [1]: 25 µg/mL (≈ 39.8 µM)

Compound: CN1CCN(c2nc(Oc3ccc(C#N)cc3)nc(-c3ccc(N4C(=O)CSC4c4ccc(F)cc4)cc3)n2)CC1 (configuration not stated)
- MIC99 [1]: 100 µg/mL (≈ 176 µM)

Compound: CN1CCN(c2nc(Oc3ccc(C#N)cc3)nc(-c3ccc(N4C(=O)CSC4c4ccc([N+](=O)[O-])cc4)cc3)n2)CC1 (configuration not stated)
- MIC99 [1]: 100 µg/mL (≈ 168 µM)

Compound: CN1CCN(c2nc(Oc3ccc(C#N)cc3)nc(-c3ccc(N4C(=O)CSC4c4ccc(O)cc4)cc3)n2)CC1 (configuration not stated)
- IC50 (Vero): > 62.5 µg/mL
- MIC99 [1]: 12.5 µg/mL (≈ 22.1 µM)
- inhibition at 6.25 µg/mL [2]: 99%

Compound: COc1ccc(C2SCC(=O)N2c2ccc(-c3nc(Oc4ccc(C#N)cc4)nc(N4CCN(C)CC4)n3)cc2)cc1 (configuration not stated)
- IC50 (Vero): > 62.5 µg/mL
- MIC99 [1]: 25 µg/mL (≈ 43.1 µM)

Compound: CN1CCN(c2nc(Oc3ccc(C#N)cn3)nc(-c3ccc(N4C(=O)CSC4c4ccccc4)cc3)n2)CC1 (configuration not stated)
- MIC99 [1]: 125 µg/mL (≈ 227 µM)

Compound: CN1CCN(c2nc(Oc3ccc(C#N)cn3)nc(-c3ccc(N4C(=O)CSC4c4ccc(Cl)cc4)cc3)n2)CC1 (configuration not stated)
- MIC99 [1]: 100 µg/mL (≈ 171 µM)

Compound: CN1CCN(c2nc(Oc3ccc(C#N)cn3)nc(-c3ccc(N4C(=O)CSC4c4ccc(Br)cc4)cc3)n2)CC1 (configuration not stated)
- MIC99 [1]: 62.5 µg/mL (≈ 99.3 µM)

Compound: CN1CCN(c2nc(Oc3ccc(C#N)cn3)nc(-c3ccc(N4C(=O)CSC4c4ccc(F)cc4)cc3)n2)CC1 (configuration not stated)
- IC50 (Vero): > 62.5 µg/mL
- MIC99 [1]: 6.25 µg/mL (≈ 11 µM)
- inhibition at 6.25 µg/mL [2]: 99%

Compound: CN1CCN(c2nc(Oc3ccc(C#N)cn3)nc(-c3ccc(N4C(=O)CSC4c4ccc([N+](=O)[O-])cc4)cc3)n2)CC1 (configuration not stated)
- MIC99 [1]: 100 µg/mL (≈ 168 µM)

Compound: CN1CCN(c2nc(Oc3ccc(C#N)cn3)nc(-c3ccc(N4C(=O)CSC4c4ccc(O)cc4)cc3)n2)CC1 (configuration not stated)
- IC50 (Vero): > 62.5 µg/mL
- MIC99 [1]: 3.12 µg/mL (≈ 5.51 µM)
- inhibition at 6.25 µg/mL [2]: 99%

Compound: COc1ccc(C2SCC(=O)N2c2ccc(-c3nc(Oc4ccc(C#N)cn4)nc(N4CCN(C)CC4)n3)cc2)cc1 (configuration not stated)
- IC50 (Vero): > 62.5 µg/mL
- MIC99 [1]: 6.25 µg/mL (≈ 10.8 µM)
- inhibition at 6.25 µg/mL [2]: 99%

Compound: CC[C@@H](CO)NCCN[C@@H](CC)CO [ETHAMBUTOL]
- IC50 (Vero): > 62.5 µg/mL
- MIC99 [1]: 3.12 µg/mL (≈ 15.3 µM)

Compound: NNC(=O)c1ccncc1 [ISONIAZID]
- IC50 (Vero): > 62.5 µg/mL
- MIC99 [1]: 0.2 µg/mL (≈ 1.46 µM)

Compound: NC(=O)c1cnccn1 [PYRAZINAMIDE]
- IC50 (Vero): > 62.5 µg/mL
- MIC99 [1]: 6.25 µg/mL (≈ 50.8 µM)

Compound: CO[C@H]1/C=C/O[C@@]2(C)Oc3c(C)c(O)c4c(O)c(c(/C=N/N5CCN(C)CC5)c(O)c4c3C2=O)NC(=O)/C(C)=C\C=C\[C@H](C)[C@H](O)[C@@H](C)[C@@H](O)[C@@H](C)[C@H](OC(C)=O)[C@@H]1C [RIFAMPIN]
- IC50 (Vero): > 62.5 µg/mL
- MIC99 [1]: 0.25 µg/mL (≈ 0.304 µM)

Source: ChEMBL document CHEMBL3232709, “Facile synthesis of benzonitrile/nicotinonitrile based s-triazines as new potential antimycobacterial agents” (Eur J Med Chem, 2014)
